Sampled rows, rich in hits. Any-hit rate of the full collection: about 2.6%.
Yeast lifespan up – extends the lifespan of yeast | S. cerevisiae growth with nicotinamide, OD615; deaD strain in restrictive glucose medium | inhibition of the nicotinamide effect, % at 10 µM | 130,000 compounds, 0.68% hits | AID 775;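 active = inhibition above a set limit, placed 3 SD over the median of all compounds, cut at about 26% in these data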;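 note: 0% = nicotinamide-treated wells and 100% = cells grown without nicotinamide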
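Test system: DeaD-strain S. cerevisiae / Buffer or medium: restrictive glucose medium / Also added: nicotinamide 1.5 mM / Doses: one concentration, 10 µM, DMSO 0.25% / Schedule: 48 h at 30 °C / Signal: OD615 measurement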
BB579 growth dn – reduces growth of yeast BB579 in restrictive medium; S. cerevisiae BB579 growth, OD615, 48 h; inhibition, % at 10 µM; 140,000 compounds, 0.51% hits;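 active = inhibition above a set limit, 3 SD over the mean compound inhibition, cut at about 44% in these data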
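Assay system – yeast BB579 (DeaD) · Dosing – single compound dose of 10 µM, 0.25% DMSO final · Detection – OD615 turbidity measurement · Buffer or medium – CSMM-D restrictive synthetic medium containing dextrose (glucose) · Benchmarks – positive control amphotericin B 10 µg/mL · Incubation – 48 h exposure, 30 °C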
RAM network inh – inhibitors of the yeast RAM network; S. cerevisiae dse1pr::URA3 reporter, 5-FOA growth OD615, 2 d; analog-sensitive cbk1-as2 kinase mutant strain; inhibition, % at 50 µM; 190,000 compounds, 1.8% hits; AID 868;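 active = inhibition above a set limit, 3 SD over mean compound inhibition, cut at about 8.4% in these data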;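 note: 0% = DMSO-only wells with no growth and 100% = 10 µM 1-NA-PP1 full growth; inhibition rescues growth on 5-FOA so higher OD means more RAM inhibition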
Starred values were filed as active, the others as inactive; x = no result shown.

SMILES | Yeast lifespan up | BB579 growth dn | RAM network inh
O=C(COC(=O)c1cc([N+](=O)[O-])ccc1NCCO)NCc1cccs1 | x | x | 11.0*
Cc1[nH]n(-c2ncc(-c3ccc(Cl)cc3)s2)c(=O)c1C(c1ccc(Cl)cc1)C(C#N)C#N (stereo not drawn) | 7.8 | -9.1 | 8.6*
O=C(Nn1c(SCc2cccc([N+](=O)[O-])c2)nc2ccccc2c1=O)c1ccccc1 | 6.0 | -50.4 | 4.7
COc1ccc(NC(=S)N2CCNC(=O)C2CC(=O)Nc2ccc(C)cc2)cc1 (stereo not drawn) | 0.1 | -35.7 | -0.6
Cc1cc(=O)n2c(C(=O)Nc3ccc(C)c(C)c3)c(C(=O)Nc3ccccc3)sc2n1 | x | x | 2.3
COc1cc(S(=O)(=O)N(C)C2CCCCC2)c(C)cc1C | x | x | 0.8
CCCCCN1CSC(=S)N(Cc2ccccc2)C1 | 27.4* | 25.6 | -0.2
CCOC(=O)C1CCN(S(=O)(=O)c2ccc(OC)c(Cl)c2)CC1 | x | x | 2.7
Cc1ccc2nc(-c3ccc(NS(=O)(=O)c4ccc(F)cc4)cc3)sc2c1 | -7.2 | 90.7* | 4.3
O=C(NC(=S)Nc1cc(C(F)(F)F)ccc1N1CCOCC1)c1sc2ccccc2c1Cl | 0.1 | -31.2 | 1.6
CC(C)CC(=O)/C=C/n1c(=S)oc2ccccc21 | -0.5 | -17.0 | 1.9
COc1cccc(N=Nc2c(N)[nH]n3c(=O)cc(-c4ccccc4)nc23)c1 | 0.2 | -47.0 | 0.8
Cc1cc(C2C(C#N)=C(N)Oc3n[nH]c(C)c32)c(C)s1 (stereo not drawn) | 71.1* | -2.2 | -0.7
Cc1sc2nc(C3CC3)nc(SCC(=O)N3CCCc4ccccc43)c2c1C | -6.9 | -6.4 | 9.2*
COC(=O)c1cc(NC(=O)c2cccc([N+](=O)[O-])c2C)ccc1Cl | x | x | 3.6
CC(C)Oc1cccc(C(=O)C2CCCN(C(=O)CCn3cnnn3)C2)c1 (stereo not drawn) | x | x | -0.6
C=CCn1c(C)cc(C(=O)CSc2nnc(NC(C)C)s2)c1C | -6.4 | -54.0 | 0.3
O=C(NN=C1C2CC3CC1CC(Cl)(C3)C2)c1ccccn1 | x | x | 0.1
O=C(N/N=C/c1ccco1)c1cc(-c2ccc(Cl)s2)[nH]n1 | x | x | 3.6
Cc1ccc(CN2CCSc3ccc(C(=O)NC4CCN(Cc5ccccc5)CC4)cc32)cc1 | x | x | -0.9
Cc1ccc2nc(-c3ccc(NC(=O)COC(=O)c4ccco4)cc3)sc2c1 | -0.3 | -29.7 | 3.5
O=C(NC(=S)Nc1ccccc1)c1ccc(-c2ccccc2)cc1 | 8.0 | -17.2 | 9.4*
COc1ccc(S(=O)(=O)Nc2nc3ccccc3nc2Nc2ccc3c(c2)OCO3)cc1 | 8.6 | -33.7 | 1.7
COc1cc(NC(=O)COC(=O)/C=C/c2ccc(OC)c(OC)c2)cc(OC)c1 | x | x | 2.6
COc1ccc(Nc2cc(Cl)nc(N)n2)cc1OC | x | x | 2.7
SMILES | Yeast lifespan up | BB579 growth dn | RAM network inh
COC(=O)c1ccc(-n2c(C)cc(C(=O)COC(=O)CC3Sc4ccccc4NC3=O)c2C)cc1 (stereo not drawn) | -2.5 | -27.5 | 8.8*
COc1ccc(NC(=S)NC(NC(=O)/C=C/c2ccccc2)C(Cl)(Cl)Cl)cc1 (stereo not drawn) | -12.5 | -40.6 | 7.4
COc1cc(C#N)c(NC(=S)N2CCOCC2)cc1OC | x | x | 1.7
COc1ccccc1CNC(=O)c1csc(Cc2ccc(Cl)cc2)n1 | -2.2 | -87.1 | 8.7*
Cc1ccc(-n2c3nc(=O)[nH]c(=O)c-3cc3cc([N+](=O)[O-])ccc32)cc1C | -6.6 | -24.5 | 9.4*
CCN(CC)CC(=O)Nc1c(C)cc(C)cc1C | -3.6 | -50.7 | x
CCOc1ccc(-c2nc(-c3ccc(OC)cc3)no2)cc1OCC | -3.2 | -65.8 | 9.1*
CC(C)OC(=O)CSc1nc(Cc2ccccc2)nc2ccccc12 | x | x | 4.5
Cc1ccccc1CSc1n[nH]c(NS(=O)(=O)c2ccccc2)n1 | -13.4 | -9.8 | 1.8
CC1(C)CC(=O)C(C(=O)C2CCN(S(=O)(=O)c3ccccc3)CC2)C(=O)C1 | x | x | 0.5
O=C(Nc1ccccc1F)Nc1ccccc1F | x | x | 4.2
Cc1ccc(C(=O)NC(=S)NCc2ccco2)cc1 | x | x | -1.6
CCN(C(=O)COC(=O)c1cc(-c2cccc3ccccc23)nc2ccccc12)C1CCS(=O)(=O)C1 (stereo not drawn) | 3.9 | -46.4 | 4.7
CCOC(=O)c1oc2ccccc2c1NC(=O)c1cccc(OC)c1OC | 14.9 | -45.1 | 6.2
COc1ccc(C2=Nn3c(nnc3-c3ccccn3)SC2)cc1OC | -1.2 | -13.1 | -0.7
O=C(/C(=N\Nc1ccccc1)Sc1nnnn1-c1ccccc1)c1ccccc1 | 30.4* | -38.7 | 8.2
COc1ccc(-c2nc(C#N)c(N3CCN(c4ccccc4)CC3)o2)cc1 | -10.5 | -26.0 | 2.2
NS(=O)(=O)c1ccc(Cc2ncc(C(F)(F)F)cc2Cl)s1 | 1.3 | -30.8 | 1.2
O=C(O)c1cnc(-c2ccccc2)nc1Sc1ccc(Cl)cc1 | -7.5 | -12.7 | 8.6*
Cn1cc(Br)c(C(=O)NNC(=O)c2ccc(Cl)cc2)n1 | 5.1 | -36.1 | 2.1
COc1ccccc1OCC(=O)Nc1ccc(S(=O)(=O)N2CCCCCC2)cc1 | -7.2 | -53.9 | 7.5
C=CCn1c(-c2ccc(OC)cc2)csc1=Nc1c(C)n(C)n(-c2ccccc2)c1=O | 99.9* | -37.8 | 1.9
COCCOC(=O)c1c(C)oc2ccc(OS(C)(=O)=O)cc12 | x | x | 2.5
COc1cccc(/C=C(/C(=O)OCC(N)=O)c2ccccc2)c1 | x | x | -0.2
Cc1ccnc2nc(C(=O)OCC(=O)NC(=O)NCc3ccco3)nn12 | x | x | 2.5
SMILES | Yeast lifespan up | BB579 growth dn | RAM network inh
CC(C)(C)c1nc(SCC(=O)c2ccccc2)c2ccccc2n1 | x | x | 9.4*
CC(C)(C)n1nc(-c2ccc(Cl)cc2)c2c(N)ncnc21 | -17.9 | 82.6* | -0.8
CC(C)(C)C(=O)Cn1c(=N)n(Cc2ccccc2)c2ccccc21 | 32.0* | -22.1 | 1.2
Oc1ccc(-c2[nH]ncc2-c2ccc(Cl)cc2)c(O)c1 | -23.5 | -32.3 | -0.1
Cc1ccc(N=Nc2c(N)[nH]n3c(=O)cc(-c4ccccc4)nc23)cc1 | 2.9 | -55.1 | 8.7*
CC(NC(=O)CCCN1C(=O)c2ccccc2C1=O)c1ccc2c(c1)CCCC2 (stereo not drawn) | 5.2 | -21.0 | 2.3
Cc1nn(C)c(Cl)c1S(=O)(=O)N1CCC(CO)(CCc2ccccc2)CC1 | x | x | -0.7
O=C(/C=C/c1cn(-c2ccccc2)nc1-c1ccccc1)Nc1ccc(C(=O)O)cc1 | x | x | 8.9*
COC(=O)c1c(NC(=O)c2ccccc2)sc(C(=O)c2ccccc2)c1C | -9.3 | -9.6 | 3.9
Clc1ccccc1-c1nnc(-c2ccc3c(c2)OCO3)o1 | x | x | 5.4
CC1CCC(NC(=O)CN2C(=O)COc3ccc(S(=O)(=O)N4CCCC4)cc32)CC1 (stereo not drawn) | -0.9 | -18.0 | 1.6
CCN(CC)CCCNC(=O)CSc1nc(-c2ccc(F)cc2)cc(C(F)(F)F)n1 | x | x | -0.8
COc1cc(OC)cc(C(=O)N[C@H](C(=O)OCC(=O)Nc2ccc(C(C)C)cc2)C(C)C)c1 | 1.8 | -23.2 | 8.5*
ClC(Br)=C(n1cnc2ccccc21)n1cnc2ccccc21 | 41.3* | -53.4 | 0.0
CC(C)CCN1C(=O)c2ccc(C(=O)Nc3c[nH]c(=O)[nH]c3=O)cc2C1=O | x | x | 3.7
N#C/C(=C/c1cn[nH]c1-c1ccc(Br)cc1)C(=O)O | x | x | 3.4
COc1cc(OC)cc(C(=O)N[C@H](C(=O)NCc2cccs2)C(C)C)c1 | x | x | 0.8
Cc1c(NC(=O)CSc2nc3c(cnn3-c3ccccc3)c(=O)[nH]2)c(=O)n(-c2ccccc2)n1C | 4.8 | -27.7 | 11.2*
